Data reported in ChEMBL document CHEMBL5678806, “NMS-P937, an orally available, specific small-molecule polo-like kinase 1 inhibitor with antitumor activity in solid and hematologic malignancies” (Mol Cancer Ther, 2012).
Activity calls are given as the source filed them. No cut-off for these calls is given here.

Tests used:
[1] = target: Serine/threonine-protein kinase pim-2 (Homo sapiens, UniProt Q9P1W9); assay: Inhibition of PIM2 (unknown origin) in presence of [gamma-33P]ATP
L-363 = assay: Antiproliferative activity against human L-363 cells assessed as inhibition of cell growth incubated for 72 hrs by cell-titer glo assay; assay type: functional, cell-based; conditions: L-363, 72 h
Outline: (§1)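 Cells seeded at 10,000–30,000/cm² (adherent) or 100,000/mL (nonadherent) in medium with 10% fetal calf serum; after 24 h, treated in duplicate with serial dilutions for 72 h. Viable cell number read by CellTiter-Glo luminescence; IC50 from sigmoidal fit; at least two independent experiments.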

[2] = target: Tyrosine-protein kinase Fer (Homo sapiens) (UniProt P16591); assay: Inhibition of N-terminal His6 tagged recombinant human Fer (541 to end residues) expressed in baculovirus infected Sf21 cells assessed as residual activity at 0.1 uM relative to control
Sequence of Tyrosine-protein kinase Fer (Homo sapiens) (P16591 whole entry, looked up): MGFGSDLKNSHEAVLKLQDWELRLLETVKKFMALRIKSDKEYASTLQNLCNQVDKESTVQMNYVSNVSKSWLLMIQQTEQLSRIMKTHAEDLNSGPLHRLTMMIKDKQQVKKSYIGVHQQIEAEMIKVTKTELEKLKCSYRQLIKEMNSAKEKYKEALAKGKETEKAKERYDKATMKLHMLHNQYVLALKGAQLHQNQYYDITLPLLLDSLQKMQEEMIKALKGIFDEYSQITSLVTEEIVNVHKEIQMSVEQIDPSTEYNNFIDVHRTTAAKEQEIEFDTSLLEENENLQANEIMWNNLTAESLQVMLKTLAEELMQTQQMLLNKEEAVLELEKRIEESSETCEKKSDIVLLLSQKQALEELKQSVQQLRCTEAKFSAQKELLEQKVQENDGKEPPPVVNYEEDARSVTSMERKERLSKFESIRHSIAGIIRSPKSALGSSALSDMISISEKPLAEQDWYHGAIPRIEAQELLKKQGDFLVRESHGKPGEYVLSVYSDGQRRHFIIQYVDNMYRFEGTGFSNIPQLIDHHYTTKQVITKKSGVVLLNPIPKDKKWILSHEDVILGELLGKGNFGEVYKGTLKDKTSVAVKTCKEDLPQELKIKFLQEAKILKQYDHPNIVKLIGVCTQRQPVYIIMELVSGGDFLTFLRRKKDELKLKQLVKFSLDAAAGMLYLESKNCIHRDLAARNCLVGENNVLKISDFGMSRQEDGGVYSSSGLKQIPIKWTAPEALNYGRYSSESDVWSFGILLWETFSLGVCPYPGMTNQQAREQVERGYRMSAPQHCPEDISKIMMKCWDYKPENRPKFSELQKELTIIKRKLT

[3] = AUC in Beagle dog at 5 mg/kg, iv by LC-MS analysis; assay type: ADME, organism-based, Canis lupus familiaris; conditions: in vivo
Caco-2 = assay: Antiproliferative activity against human Caco-2 cells assessed as inhibition of cell growth incubated for 72 hrs by cell-titer glo assay; assay type: functional, cell-based; conditions: Caco-2, 72 h
Outline: (§2)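 Cells seeded 10,000–30,000/cm² (adherent) or 100,000/mL (suspension) in medium with 10% fetal calf serum; after 24 h treated in duplicate with serial dilutions for 72 h. Viable cells read by CellTiter-Glo luminescence; IC50 from sigmoidal fit; at least two independent experiments.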

NCI-H460 = assay: Antiproliferative activity against human NCI-H460 cells assessed as inhibition of cell growth incubated for 72 hrs by cell-titer glo assay; assay type: functional, cell-based; conditions: NCI-H460, 72 h
Outline: (§3)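 Cells from ATCC or ECACC, kept in supplier-recommended medium with 1% penicillin-streptomycin at 37°C, 5% CO₂. Seeded at 10,000–30,000/cm² (adherent) or 100,000/mL (nonadherent) in medium with 10% fetal calf serum. Dosed after 24 h in duplicate with serial dilutions. Viable cells read by CellTiter-Glo 72 h later. IC50 from sigmoidal fit. At least two independent experiments.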

EVSA-T = assay: Antiproliferative activity against human EVSA-T cells assessed as inhibition of cell growth incubated for 72 hrs by cell-titer glo assay; assay type: functional, cell-based; outline: as §2
OPM-2 = assay: Antiproliferative activity against human OPM-2 cells assessed as inhibition of cell growth incubated for 72 hrs by cell-titer glo assay; assay type: functional, cell-based; conditions: OPM-2, 72 h; outline: as §3
[4] = Cmax in nu/nu mouse at 10 mg/kg, po by LC-MS analysis; assay type: ADME, organism-based; conditions: in vivo
A2780 [5] = assay: Antitumor activity against human A2780 cells xenografted in nu/nu mouse assessed as tumor growth inhibition at 60 mg/kg, po administered for 10 days; conditions: time 10.0 day
Ephrin type-A receptor 2 = Ephrin type-A receptor 2 (Homo sapiens, UniProt P29317); assay: Inhibition of EphA2 (unknown origin) in presence of [gamma-33P]ATP
Sequence of Ephrin type-A receptor 2 (P29317 whole entry): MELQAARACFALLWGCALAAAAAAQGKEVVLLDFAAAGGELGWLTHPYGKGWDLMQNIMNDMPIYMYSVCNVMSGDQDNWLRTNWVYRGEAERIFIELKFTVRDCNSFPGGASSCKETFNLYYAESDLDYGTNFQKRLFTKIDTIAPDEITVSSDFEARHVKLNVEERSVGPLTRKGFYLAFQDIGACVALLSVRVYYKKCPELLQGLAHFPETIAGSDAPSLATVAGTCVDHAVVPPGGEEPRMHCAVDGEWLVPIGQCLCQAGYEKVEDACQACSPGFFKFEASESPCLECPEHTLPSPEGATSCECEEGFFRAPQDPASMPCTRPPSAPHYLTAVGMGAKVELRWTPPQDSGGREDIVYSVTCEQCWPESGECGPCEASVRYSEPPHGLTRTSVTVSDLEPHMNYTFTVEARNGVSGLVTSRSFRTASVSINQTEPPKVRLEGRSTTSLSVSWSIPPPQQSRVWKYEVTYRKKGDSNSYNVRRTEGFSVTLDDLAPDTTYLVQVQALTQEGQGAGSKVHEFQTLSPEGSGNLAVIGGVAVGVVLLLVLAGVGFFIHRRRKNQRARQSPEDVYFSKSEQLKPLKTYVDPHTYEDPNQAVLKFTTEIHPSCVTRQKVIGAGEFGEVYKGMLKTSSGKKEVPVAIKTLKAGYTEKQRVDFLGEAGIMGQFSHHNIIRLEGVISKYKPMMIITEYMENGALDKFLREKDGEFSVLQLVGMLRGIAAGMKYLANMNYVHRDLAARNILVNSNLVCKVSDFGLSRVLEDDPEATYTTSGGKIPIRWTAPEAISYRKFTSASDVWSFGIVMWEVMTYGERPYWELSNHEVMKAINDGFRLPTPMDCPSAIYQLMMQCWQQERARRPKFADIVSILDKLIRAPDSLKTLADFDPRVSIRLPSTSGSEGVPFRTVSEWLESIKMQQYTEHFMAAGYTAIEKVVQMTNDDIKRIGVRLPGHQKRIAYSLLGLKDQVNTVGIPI

Calu-3 = assay: Antiproliferative activity against human Calu-3 cells assessed as inhibition of cell growth incubated for 72 hrs by cell-titer glo assay; assay type: functional, cell-based; conditions: Calu-3, 72 h; outline: as §2
A2780 [6] = assay: In vivo inhibition of PLK1 in human A2780 cells xenografted in nu/nu mouse assessed as decreased TCTP phosphorylation on Ser46 at 60 mg/kg, po administered for 6 to 12 hrs by immunohistochemistry analysis; assay type: functional, organism-based; conditions: time lower 6.0 hrs, time upper […]
[7] = target: Casein kinase I homolog 1 (Saccharomyces cerevisiae S288c) (UniProt P23291); assay: Inhibition of yeast CK1 assessed as residual activity at 0.1 uM relative to control
Sequence of Casein kinase I homolog 1 (Saccharomyces cerevisiae S288c) (P23291 whole entry): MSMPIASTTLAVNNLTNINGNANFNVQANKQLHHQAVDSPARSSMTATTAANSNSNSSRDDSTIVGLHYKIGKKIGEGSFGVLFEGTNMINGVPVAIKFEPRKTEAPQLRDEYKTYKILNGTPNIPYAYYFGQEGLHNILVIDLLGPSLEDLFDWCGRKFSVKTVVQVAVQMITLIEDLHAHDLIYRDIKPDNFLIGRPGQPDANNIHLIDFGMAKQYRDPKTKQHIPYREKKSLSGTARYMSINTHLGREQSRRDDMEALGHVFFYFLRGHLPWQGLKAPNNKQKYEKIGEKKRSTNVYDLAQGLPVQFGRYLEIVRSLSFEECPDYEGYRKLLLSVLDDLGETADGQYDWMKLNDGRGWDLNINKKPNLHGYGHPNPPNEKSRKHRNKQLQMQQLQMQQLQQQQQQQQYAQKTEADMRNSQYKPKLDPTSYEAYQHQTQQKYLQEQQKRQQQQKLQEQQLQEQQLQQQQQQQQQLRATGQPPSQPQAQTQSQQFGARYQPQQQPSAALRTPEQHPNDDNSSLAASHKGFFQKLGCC

[8] = target: Dual specificity mitogen-activated protein kinase kinase 6 (Homo sapiens) (UniProt P52564); assay: Inhibition of N-terminal maltose binding protein-tagged human MKK6 (4 to end residues) expressed in E. coli assessed as residual activity at 0.1 uM relative to control
Sequence of Dual specificity mitogen-activated protein kinase kinase 6 (Homo sapiens) (P52564 whole entry): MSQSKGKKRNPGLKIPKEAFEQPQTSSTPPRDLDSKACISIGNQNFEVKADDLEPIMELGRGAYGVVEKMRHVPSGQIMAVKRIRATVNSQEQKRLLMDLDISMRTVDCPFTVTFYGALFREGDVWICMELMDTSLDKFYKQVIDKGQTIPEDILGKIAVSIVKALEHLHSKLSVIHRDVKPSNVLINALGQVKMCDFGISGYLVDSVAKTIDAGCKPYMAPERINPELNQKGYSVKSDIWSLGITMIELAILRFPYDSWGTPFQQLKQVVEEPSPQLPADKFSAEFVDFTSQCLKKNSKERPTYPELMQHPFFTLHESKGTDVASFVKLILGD

[9] = target: Mitotic checkpoint serine/threonine-protein kinase BUB1 (Homo sapiens, UniProt O43683); assay: Inhibition of BUB1 (unknown origin) in presence of [gamma-33P]ATP
Sequence of Mitotic checkpoint serine/threonine-protein kinase BUB1 (O43683 whole entry): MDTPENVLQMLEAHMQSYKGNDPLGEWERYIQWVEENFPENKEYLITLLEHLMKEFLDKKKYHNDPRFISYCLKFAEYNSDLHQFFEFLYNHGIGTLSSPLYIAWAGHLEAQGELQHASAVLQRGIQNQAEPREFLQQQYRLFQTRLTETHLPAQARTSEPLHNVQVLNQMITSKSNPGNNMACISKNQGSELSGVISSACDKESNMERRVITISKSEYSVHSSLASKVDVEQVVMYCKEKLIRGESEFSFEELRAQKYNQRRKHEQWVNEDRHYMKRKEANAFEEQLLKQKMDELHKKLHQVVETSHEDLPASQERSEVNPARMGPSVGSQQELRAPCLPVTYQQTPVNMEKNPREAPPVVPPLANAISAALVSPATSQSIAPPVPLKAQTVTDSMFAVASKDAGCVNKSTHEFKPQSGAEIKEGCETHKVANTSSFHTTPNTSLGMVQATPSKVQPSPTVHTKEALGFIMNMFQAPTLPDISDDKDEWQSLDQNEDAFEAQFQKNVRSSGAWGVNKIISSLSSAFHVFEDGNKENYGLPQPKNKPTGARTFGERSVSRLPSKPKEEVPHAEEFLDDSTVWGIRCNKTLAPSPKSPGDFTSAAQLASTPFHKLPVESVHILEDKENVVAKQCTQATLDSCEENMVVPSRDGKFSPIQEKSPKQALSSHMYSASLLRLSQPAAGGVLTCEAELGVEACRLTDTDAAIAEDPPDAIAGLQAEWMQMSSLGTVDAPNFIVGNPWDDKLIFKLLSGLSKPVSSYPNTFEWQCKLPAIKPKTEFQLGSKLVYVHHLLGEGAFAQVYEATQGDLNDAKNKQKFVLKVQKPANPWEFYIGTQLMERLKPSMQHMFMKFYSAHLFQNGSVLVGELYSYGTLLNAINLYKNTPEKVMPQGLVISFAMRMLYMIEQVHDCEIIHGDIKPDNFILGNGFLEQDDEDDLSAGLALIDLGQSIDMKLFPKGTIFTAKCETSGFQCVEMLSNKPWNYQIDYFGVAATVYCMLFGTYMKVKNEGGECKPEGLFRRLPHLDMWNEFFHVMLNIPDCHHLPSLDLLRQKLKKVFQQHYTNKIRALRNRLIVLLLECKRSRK

[10] = target: Testis-specific serine/threonine-protein kinase 1 (Homo sapiens) (UniProt Q9BXA7); assay: Inhibition of 6His-tagged recombinant human full length TSSK1 expressed in baculovirus infected Sf21 cells assessed as residual activity at 0.1 uM relative to control
Sequence of Testis-specific serine/threonine-protein kinase 1 (Homo sapiens) (Q9BXA7 whole entry): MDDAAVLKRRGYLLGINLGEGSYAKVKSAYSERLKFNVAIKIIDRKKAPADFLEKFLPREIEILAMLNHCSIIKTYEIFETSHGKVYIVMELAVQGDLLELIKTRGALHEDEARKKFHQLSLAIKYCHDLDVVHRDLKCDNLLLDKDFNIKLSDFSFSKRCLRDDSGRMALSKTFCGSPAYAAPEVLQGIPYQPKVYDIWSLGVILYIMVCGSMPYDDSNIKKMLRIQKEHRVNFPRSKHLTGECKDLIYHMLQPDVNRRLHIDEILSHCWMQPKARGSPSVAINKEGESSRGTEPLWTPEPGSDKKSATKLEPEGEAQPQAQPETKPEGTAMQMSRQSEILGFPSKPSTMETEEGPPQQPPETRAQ

NCI-H146 = assay: Antiproliferative activity against human NCI-H146 cells assessed as inhibition of cell growth incubated for 72 hrs by cell-titer glo assay; assay type: functional, cell-based; conditions: NCI-H146, 72 h; outline: as §3
A2780 [11] = assay: Induction of DNA damage in human A2780 cells assessed as H2AX phosphorylation at 0.5 to 1 uM incubated for 8 hrs followed by compound washout and measured after 24 to 48 hrs by Western blotting analysis; assay type: functional, cell-based; conditions: dose 0.5-1 µM
SW-403 = assay: Antiproliferative activity against human SW403 cells assessed as inhibition of cell growth incubated for 72 hrs by cell-titer glo assay; assay type: functional, cell-based; conditions: SW-403, 72 h
[12] = target: Cyclin-dependent kinase 2/cyclin E1 (Homo sapiens, UniProt P24941); assay: Inhibition of CDK2/CycE (unknown origin) in presence of [gamma-33P]ATP; assay type: protein-complex assay
MDA-MB-436 = assay: Antiproliferative activity against human MDA-MB-436 cells assessed as inhibition of cell growth incubated for 72 hrs by cell-titer glo assay; assay type: functional, cell-based; conditions: MDA-MB-436, 72 h; outline: as §1
HCC70 = assay: Antiproliferative activity against human HCC70 cells assessed as inhibition of cell growth incubated for 72 hrs by cell-titer glo assay; assay type: functional, cell-based; conditions: HCC70, 72 h; outline: as §1
[13] = Toxicity in nu/nu mouse xenografted with human HCT-116 cells assessed as body weight loss at 45 mg/kg, iv administered for 3 days; assay type: organism-based; conditions: in vivo, 72 h, time 3 day
[14] = target: Serine/threonine-protein kinase PAK 3 (Homo sapiens) (UniProt O75914); assay: Inhibition of C-terminal 6His-tagged recombinant human full-length PAK3 expressed in baculovirus infected Sf21 cells assessed as residual activity at 1 uM relative to control
Sequence of Serine/threonine-protein kinase PAK 3 (Homo sapiens) (O75914 whole entry, looked up): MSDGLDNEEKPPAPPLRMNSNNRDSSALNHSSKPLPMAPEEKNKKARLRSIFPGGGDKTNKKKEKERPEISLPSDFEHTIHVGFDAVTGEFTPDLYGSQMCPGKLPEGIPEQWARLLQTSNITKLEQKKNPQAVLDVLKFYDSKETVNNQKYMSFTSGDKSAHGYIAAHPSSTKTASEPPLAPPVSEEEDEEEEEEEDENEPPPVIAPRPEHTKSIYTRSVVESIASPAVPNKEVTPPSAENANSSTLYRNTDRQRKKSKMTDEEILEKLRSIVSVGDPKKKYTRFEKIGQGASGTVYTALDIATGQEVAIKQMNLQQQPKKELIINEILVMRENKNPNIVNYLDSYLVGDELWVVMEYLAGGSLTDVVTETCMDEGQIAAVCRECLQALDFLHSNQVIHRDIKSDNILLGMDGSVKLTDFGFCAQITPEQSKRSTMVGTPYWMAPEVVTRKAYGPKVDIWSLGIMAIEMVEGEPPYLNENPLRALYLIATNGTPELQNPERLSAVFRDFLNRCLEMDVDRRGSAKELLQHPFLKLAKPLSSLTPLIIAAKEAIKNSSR

[15] = Tmax in Beagle dog at 5 mg/kg, po by LC-MS analysis; assay type: ADME, organism-based, Canis lupus familiaris; conditions: in vivo
[16] = target: Testis-specific serine/threonine-protein kinase 1 (Homo sapiens) (UniProt Q9BXA7); assay: Inhibition of 6His-tagged recombinant human full length TSSK1 expressed in baculovirus infected Sf21 cells assessed as residual activity at 1 uM relative to control
[17] = Cmax in Sprague-Dawley rat at 10 mg/kg, iv by LC-MS analysis; assay type: ADME, organism-based; conditions: in vivo
AU565 = assay: Antiproliferative activity against human AU565 cells assessed as inhibition of cell growth incubated for 72 hrs by cell-titer glo assay; assay type: functional, cell-based; conditions: AU565, 72 h; outline: as §2
Hs-578T = assay: Antiproliferative activity against human Hs-578T cells assessed as inhibition of cell growth incubated for 72 hrs by cell-titer glo assay; assay type: functional, cell-based; outline: as §1
BT-549 = assay: Antiproliferative activity against human BT-549 cells assessed as inhibition of cell growth incubated for 72 hrs by cell-titer glo assay; assay type: functional, cell-based; conditions: BT-549, 72 h; outline: as §2

Sequence of Serine/threonine-protein kinase pim-2 (Q9P1W9 whole entry): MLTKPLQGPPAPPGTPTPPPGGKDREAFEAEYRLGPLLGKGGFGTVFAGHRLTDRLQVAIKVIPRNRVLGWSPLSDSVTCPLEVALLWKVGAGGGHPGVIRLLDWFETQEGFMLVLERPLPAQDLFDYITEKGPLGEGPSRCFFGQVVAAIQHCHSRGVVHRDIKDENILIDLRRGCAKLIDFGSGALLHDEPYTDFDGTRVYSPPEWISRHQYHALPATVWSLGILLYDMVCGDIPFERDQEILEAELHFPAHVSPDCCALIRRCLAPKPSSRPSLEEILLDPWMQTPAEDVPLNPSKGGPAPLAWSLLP

`CN1CCN(c2ccc(OC(F)(F)F)c(Nc3ncc4c(n3)-c3c(c(C(N)=O)nn3CCO)CC4)c2)CC1` [ONVANSERTIB] showed an IC50 [1] of over 10000 nM, an IC50 (L-363) of 37 nM and an Activity [2] of 125%. For the same molecule, the AUC [3] was 4.2 µM·h, the IC50 (Caco-2) was 4760 nM and the IC50 (NCI-H460) was 109 nM. It also gave an IC50 (EVSA-T) of 41 nM, an IC50 (OPM-2) of 38 nM and a Cmax [4] of 0.6 µM. For the same molecule, the TGI (A2780 [5]) was “Active”, the IC50 (Ephrin type-A receptor 2) was over 10000 nM and the IC50 (Calu-3) was 629 nM. The inhibition (A2780 [6]) was “Active”, the Activity [7] was 42% and the Activity [8] was 131%. It also gave an IC50 [9] of over 10000 nM, an Activity [10] of 67% and an IC50 (NCI-H146) of 339 nM. For the same molecule, the Activity (A2780 [11]) was “Active”, the IC50 (SW-403) was 46 nM and the IC50 [12] was over 10000 nM. The IC50 (MDA-MB-436) was 93 nM, the IC50 (HCC70) was 279 nM and the Activity [13] was “Toxic”. For the same molecule, the Activity [14] was 90%, the Tmax [15] was 1.2 h and the Activity [16] was 20%. For the same molecule, the Cmax [17] was 6.8 µM, the IC50 (AU565) was 11 nM and the IC50 (Hs-578T) was 251 nM. For the same molecule, the IC50 (BT-549) was 49 nM.
